In ChEMBL document CHEMBL4392821:
Each block holds one molecule with its values, some of them ahead of it. Active and inactive are the calls of the source. No cut-off for these calls is given here. Square brackets hold non-standard residues; d marks the D form. Peptide text beside a SMILES is read from it. * marks the point of attachment. ξ: configuration not given here. X1 = CCCCCCCCCCCCCCCC(=O)OCC(C*)OC(=O)CCCCCCCCCCCCCCC; Palmitoyl = CCCCCCCCCCCCCCCC(=O)*; ξC = NC(CS)C(=O)O

Columns and labels:
Homo sapiens [1] = species: Homo sapiens; assay: Agonist activity at human TLR2/TLR1 V339A mutant expressed in HEK293T cells coexpressing NF-kappaB-driven luciferase reporter at 100 nM after 6 hrs by luciferase reporter gene assay; format: cell-based
How it was run: (§1)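 HEK293T cells stably carrying an NF-κB-driven luciferase reporter, in DMEM, were plated 18 h before transfection. They were co-transfected by lipofection with WT or point-mutant human TLR(2–1) and TLR(1–2) ectodomain/TIR-swap chimeras, and expression was checked by immunoblot. After 24 h, cells were stimulated for 6 h with 100 nM agonist or 20 or 50 ng/mL Pam3CSK4, then lysed for a luciferase read-out.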

Homo sapiens [2] = species: Homo sapiens; assay: Agonist activity at human TLR1/TLR2 Y325A mutant expressed in HEK293T cells coexpressing NF-kappaB-driven luciferase reporter at 100 nM after 6 hrs by luciferase reporter gene assay; format: cell-based; how it was run: as §1
Homo sapiens [3] = species: Homo sapiens; assay: Agonist activity at human TLR2/TLR1 F312A mutant expressed in HEK293T cells coexpressing NF-kappaB-driven luciferase reporter at 100 nM after 6 hrs by luciferase reporter gene assay; format: cell-based; how it was run: as §1
[4] = biological target: T1, Toll-like receptor 1 (Homo sapiens) (UniProt Q15399); assay: Induction of human TLR1 homodimerization expressed in insect Hi5 cells by size exclusion chromatography
T1 sequence (whole entry): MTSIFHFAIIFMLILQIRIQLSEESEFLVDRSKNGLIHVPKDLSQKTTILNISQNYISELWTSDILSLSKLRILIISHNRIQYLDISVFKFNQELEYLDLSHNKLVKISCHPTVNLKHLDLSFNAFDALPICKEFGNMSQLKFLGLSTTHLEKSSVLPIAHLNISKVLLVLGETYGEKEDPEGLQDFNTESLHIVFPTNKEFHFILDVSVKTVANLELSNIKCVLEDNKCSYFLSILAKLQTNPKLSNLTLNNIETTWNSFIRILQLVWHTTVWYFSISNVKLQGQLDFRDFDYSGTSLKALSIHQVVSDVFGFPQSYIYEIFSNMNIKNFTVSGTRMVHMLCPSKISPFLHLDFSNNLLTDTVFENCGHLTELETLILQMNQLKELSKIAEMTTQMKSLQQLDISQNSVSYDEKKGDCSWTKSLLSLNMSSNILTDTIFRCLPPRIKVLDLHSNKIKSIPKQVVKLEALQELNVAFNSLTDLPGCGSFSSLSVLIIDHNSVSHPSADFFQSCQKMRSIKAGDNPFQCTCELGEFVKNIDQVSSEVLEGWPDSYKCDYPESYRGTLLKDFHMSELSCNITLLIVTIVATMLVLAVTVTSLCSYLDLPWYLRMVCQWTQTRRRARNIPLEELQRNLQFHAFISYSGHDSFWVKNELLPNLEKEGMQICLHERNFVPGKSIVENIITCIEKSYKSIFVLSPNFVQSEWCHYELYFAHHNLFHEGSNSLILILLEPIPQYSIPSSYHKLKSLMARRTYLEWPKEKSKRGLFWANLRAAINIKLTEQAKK
How it was run: (§2)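 Human TLR1 and TLR2 ectodomains were made in Hi5 insect cells, partially deglycosylated, and had the protein A tag cleaved by thrombin before purification. Protein at 1 μM (each alone, or both together) was incubated with 30 μM ligand in 25 mM HEPES pH 8.0, 150 mM NaCl, 10% DMSO for 4 h at room temperature. Dimer formation was then analysed by analytical gel filtration on Superdex 200.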

Homo sapiens [5] = species: Homo sapiens; assay: Agonist activity at human TLR2/TLR1 Y320A mutant expressed in HEK293T cells coexpressing NF-kappaB-driven luciferase reporter at 100 nM after 6 hrs by luciferase reporter gene assay; format: cell-based; how it was run: as §1
Homo sapiens [6] = species: Homo sapiens; assay: Agonist activity at human TLR2/TLR1 W258A mutant expressed in HEK293T cells coexpressing NF-kappaB-driven luciferase reporter at 100 nM after 6 hrs by luciferase reporter gene assay; format: cell-based; how it was run: as §1
Homo sapiens [7] = species: Homo sapiens; assay: Agonist activity at human TLR1/TLR2 L328A mutant expressed in HEK293T cells coexpressing NF-kappaB-driven luciferase reporter at 100 nM after 6 hrs by luciferase reporter gene assay; format: cell-based; how it was run: as §1
Homo sapiens [8] = species: Homo sapiens; assay: Agonist activity at human TLR1/TLR2 Y323A mutant expressed in HEK293T cells coexpressing NF-kappaB-driven luciferase reporter at 100 nM after 6 hrs by luciferase reporter gene assay; format: cell-based; how it was run: as §1
Homo sapiens [9] = species: Homo sapiens; assay: Agonist activity at human TLR1/TLR2 Y332A mutant expressed in HEK293T cells coexpressing NF-kappaB-driven luciferase reporter at 100 nM after 6 hrs by luciferase reporter gene assay; format: cell-based; how it was run: as §1
Homo sapiens [10] = species: Homo sapiens; assay: Agonist activity at human TLR2/TLR1 F314A mutant expressed in HEK293T cells coexpressing NF-kappaB-driven luciferase reporter at 100 nM after 6 hrs by luciferase reporter gene assay; format: cell-based; how it was run: as §1
Homo sapiens [11] = species: Homo sapiens; assay: Agonist activity at human TLR2/TLR1 H340A mutant expressed in HEK293T cells coexpressing NF-kappaB-driven luciferase reporter at 100 nM after 6 hrs by luciferase reporter gene assay; format: cell-based; how it was run: as §1
Homo sapiens [12] = species: Homo sapiens; assay: Agonist activity at human TLR1/TLR2 F349A mutant expressed in HEK293T cells coexpressing NF-kappaB-driven luciferase reporter at 100 nM after 6 hrs by luciferase reporter gene assay; format: cell-based; how it was run: as §1
Homo sapiens [13] = species: Homo sapiens; assay: Agonist activity at human TLR2/TLR1 I319A mutant expressed in HEK293T cells coexpressing NF-kappaB-driven luciferase reporter at 100 nM after 6 hrs by luciferase reporter gene assay; format: cell-based; how it was run: as §1
Homo sapiens [14] = species: Homo sapiens; assay: Agonist activity at human TLR1/TLR2 L350A mutant expressed in HEK293T cells coexpressing NF-kappaB-driven luciferase reporter at 100 nM after 6 hrs by luciferase reporter gene assay; format: cell-based; how it was run: as §1
Homo sapiens [15] = species: Homo sapiens; assay: Agonist activity at human TLR1/TLR2 Y376 mutant expressed in HEK293T cells coexpressing NF-kappaB-driven luciferase reporter at 100 nM after 6 hrs by luciferase reporter gene assay; format: cell-based; how it was run: as §1
Homo sapiens [16] = species: Homo sapiens; assay: Agonist activity at human TLR1/TLR2 D327A mutant expressed in HEK293T cells coexpressing NF-kappaB-driven luciferase reporter at 100 nM after 6 hrs by luciferase reporter gene assay; format: cell-based; how it was run: as §1
Homo sapiens [17] = species: Homo sapiens; assay: Agonist activity at human TLR1/TLR2 V348A mutant expressed in HEK293T cells coexpressing NF-kappaB-driven luciferase reporter at 100 nM after 6 hrs by luciferase reporter gene assay; format: cell-based; how it was run: as §1
[18] = biological target: T2, Toll-like receptor 1/2 (Homo sapiens) (UniProt O60603+Q15399); assay: Antagonist activity at TLR2/TLR1 in human THP1 cells assessed as reduction in diprovoci-induced TNF production at 5 uM pre-incubated for 1 hr before diprovocim stimulation for 4 hrs by ELISA method; format: cell-based
[19] = biological target: T2, Toll-like receptor 1/2 (Homo sapiens); assay: Antagonist activity at TLR2/TLR1 in human THP1 cells assessed as reduction in diprovoci-induced TNF production at 50 uM pre-incubated for 1 hr before diprovocim stimulation for 4 hrs by ELISA method; format: cell-based
[20] = biological target: Toll-like receptor 2 (Homo sapiens) (UniProt O60603); assay: Induction of human TLR2 homodimerization expressed in insect Hi5 cells by size exclusion chromatography; how it was run: as §2
Homo sapiens [21] = species: Homo sapiens; assay: Agonist activity at human TLR1/TLR2 Y325A mutant expressed in HEK293T cells coexpressing NF-kappaB-driven luciferase reporter at 20 ng/ml after 6 hrs by luciferase reporter gene assay; format: cell-based; how it was run: as §1
[22] = biological target: T2, Toll-like receptor 1/2 (Homo sapiens); assay: Induction of human TLR2/TLR1 heterodimerization expressed in insect Hi5 cells by size exclusion chromatography; how it was run: as §2
Homo sapiens [23] = species: Homo sapiens; assay: Agonist activity at human TLR1/TLR2 F349A mutant expressed in HEK293T cells coexpressing NF-kappaB-driven luciferase reporter at 20 ng/ml after 6 hrs by luciferase reporter gene assay; format: cell-based; how it was run: as §1
Homo sapiens [24] = species: Homo sapiens; assay: Agonist activity at human TLR2/TLR1 F314A mutant expressed in HEK293T cells coexpressing NF-kappaB-driven luciferase reporter at 50 ng/ml after 6 hrs by luciferase reporter gene assay; format: cell-based; how it was run: as §1
Homo sapiens [25] = species: Homo sapiens; assay: Agonist activity at human TLR1/TLR2 Y332A mutant expressed in HEK293T cells coexpressing NF-kappaB-driven luciferase reporter at 20 ng/ml after 6 hrs by luciferase reporter gene assay; format: cell-based; how it was run: as §1
Homo sapiens [26] = species: Homo sapiens; assay: Agonist activity at human TLR2/TLR1 F312A mutant expressed in HEK293T cells coexpressing NF-kappaB-driven luciferase reporter at 50 ng/ml after 6 hrs by luciferase reporter gene assay; format: cell-based; how it was run: as §1
Homo sapiens [27] = species: Homo sapiens; assay: Agonist activity at human TLR1/TLR2 L328A mutant expressed in HEK293T cells coexpressing NF-kappaB-driven luciferase reporter at 20 ng/ml after 6 hrs by luciferase reporter gene assay; format: cell-based; how it was run: as §1
Homo sapiens [28] = species: Homo sapiens; assay: Agonist activity at human TLR1/TLR2 Y323A mutant expressed in HEK293T cells coexpressing NF-kappaB-driven luciferase reporter at 20 ng/ml after 6 hrs by luciferase reporter gene assay; format: cell-based; how it was run: as §1
Homo sapiens [29] = species: Homo sapiens; assay: Agonist activity at human TLR1/TLR2 D327A mutant expressed in HEK293T cells coexpressing NF-kappaB-driven luciferase reporter at 20 ng/ml after 6 hrs by luciferase reporter gene assay; format: cell-based; how it was run: as §1
Homo sapiens [30] = species: Homo sapiens; assay: Agonist activity at human TLR2/TLR1 Y320A mutant expressed in HEK293T cells coexpressing NF-kappaB-driven luciferase reporter at 50 ng/ml after 6 hrs by luciferase reporter gene assay; format: cell-based; how it was run: as §1
Homo sapiens [31] = species: Homo sapiens; assay: Agonist activity at human TLR2/TLR1 V339A mutant expressed in HEK293T cells coexpressing NF-kappaB-driven luciferase reporter at 50 ng/ml after 6 hrs by luciferase reporter gene assay; format: cell-based; how it was run: as §1
Homo sapiens [32] = species: Homo sapiens; assay: Agonist activity at human TLR2/TLR1 H340A mutant expressed in HEK293T cells coexpressing NF-kappaB-driven luciferase reporter at 50 ng/ml after 6 hrs by luciferase reporter gene assay; format: cell-based; how it was run: as §1
Homo sapiens [33] = species: Homo sapiens; assay: Agonist activity at human TLR2/TLR1 I319A mutant expressed in HEK293T cells coexpressing NF-kappaB-driven luciferase reporter at 50 ng/ml after 6 hrs by luciferase reporter gene assay; format: cell-based; how it was run: as §1
Homo sapiens [34] = species: Homo sapiens; assay: Agonist activity at human TLR2/TLR1 W258A mutant expressed in HEK293T cells coexpressing NF-kappaB-driven luciferase reporter at 50 ng/ml after 6 hrs by luciferase reporter gene assay; format: cell-based; how it was run: as §1
Homo sapiens [35] = species: Homo sapiens; assay: Agonist activity at human TLR1/TLR2 V348A mutant expressed in HEK293T cells coexpressing NF-kappaB-driven luciferase reporter at 20 ng/ml after 6 hrs by luciferase reporter gene assay; format: cell-based; how it was run: as §1
Homo sapiens [36] = species: Homo sapiens; assay: Agonist activity at human TLR1/TLR2 Y376 mutant expressed in HEK293T cells coexpressing NF-kappaB-driven luciferase reporter at 20 ng/ml after 6 hrs by luciferase reporter gene assay; format: cell-based; how it was run: as §1
Homo sapiens [37] = species: Homo sapiens; assay: Agonist activity at human TLR1/TLR2 L350A mutant expressed in HEK293T cells coexpressing NF-kappaB-driven luciferase reporter at 20 ng/ml after 6 hrs by luciferase reporter gene assay; format: cell-based; how it was run: as §1

Chain of Toll-like receptor 2 (Homo sapiens) (O60603 whole entry): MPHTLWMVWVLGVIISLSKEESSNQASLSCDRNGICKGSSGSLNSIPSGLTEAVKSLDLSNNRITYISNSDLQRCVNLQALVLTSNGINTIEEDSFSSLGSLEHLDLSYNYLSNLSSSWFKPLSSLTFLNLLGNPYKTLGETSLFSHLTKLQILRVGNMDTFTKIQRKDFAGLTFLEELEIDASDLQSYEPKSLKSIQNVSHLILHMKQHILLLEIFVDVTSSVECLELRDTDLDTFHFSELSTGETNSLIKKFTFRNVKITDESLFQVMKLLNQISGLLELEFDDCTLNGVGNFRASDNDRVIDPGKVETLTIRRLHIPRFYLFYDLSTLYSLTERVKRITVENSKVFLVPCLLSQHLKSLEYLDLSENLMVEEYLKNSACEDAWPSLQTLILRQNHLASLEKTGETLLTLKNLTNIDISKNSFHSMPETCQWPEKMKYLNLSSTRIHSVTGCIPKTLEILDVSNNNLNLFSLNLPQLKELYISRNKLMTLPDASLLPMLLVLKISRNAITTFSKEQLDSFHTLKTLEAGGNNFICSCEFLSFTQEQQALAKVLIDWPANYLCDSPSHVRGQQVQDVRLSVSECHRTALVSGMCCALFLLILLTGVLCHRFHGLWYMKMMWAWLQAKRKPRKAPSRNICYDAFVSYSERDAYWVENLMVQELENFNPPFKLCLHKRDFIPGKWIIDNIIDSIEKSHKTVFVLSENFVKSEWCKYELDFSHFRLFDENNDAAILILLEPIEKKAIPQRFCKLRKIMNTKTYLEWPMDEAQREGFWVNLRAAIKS

- Activity [4]: inactive
Compound: O=C(N[C@H]1C[C@@H]1c1ccccc1)[C@@H]1CN(C(=O)c2ccc(C(=O)N3C[C@@H](C(=O)N[C@H]4C[C@@H]4c4ccccc4)[C@H](C(=O)N[C@H]4C[C@@H]4c4ccccc4)C3)cc2)C[C@H]1C(=O)N[C@H]1C[C@@H]1c1ccccc1
- Activity (Homo sapiens [1]): inactive
- Activity (Homo sapiens [2]): inactive
- Activity (Homo sapiens [3]): Active
- Activity (Homo sapiens [5]): inactive
- Activity (Homo sapiens [6]): inactive
- Activity (Homo sapiens [7]): Active
- Activity (Homo sapiens [8]): inactive
- Activity (Homo sapiens [9]): Active
- Activity (Homo sapiens [10]): Active
- Activity (Homo sapiens [11]): inactive
- Activity (Homo sapiens [12]): inactive
- Activity (Homo sapiens [13]): inactive
- Activity (Homo sapiens [14]): Active
- Activity (Homo sapiens [15]): Active
- Activity (Homo sapiens [16]): Active
- Activity (Homo sapiens [17]): inactive

- inhibition [18]: Active
- inhibition [19]: Active
Compound: O=C(N[C@H]1C[C@@H]1c1ccccc1)[C@@H]1CN(C(=O)c2ccccc2)C[C@H]1C(=O)N[C@H]1C[C@@H]1c1ccccc1

- Activity [20]: inactive
- Activity [22]: Active
- Activity [4]: inactive
Compound: CCCCCCCCCCCCCCCC(=O)NC(CSCC(COC(=O)CCCCCCCCCCCCCCC)OC(=O)CCCCCCCCCCCCCCC)C(=O)N[C@@H](CO)C(=O)N[C@@H](CCCCN)C(=O)N[C@@H](CCCCN)C(=O)N[C@@H](CCCCN)C(=O)N[C@@H](CCCCN)C(=O)O (stereo partly drawn) (Palmitoyl-[ξC](X1)SKKKK-OH)
- Activity (Homo sapiens [21]): inactive
- Activity (Homo sapiens [23]): inactive
- Activity (Homo sapiens [24]): inactive
- Activity (Homo sapiens [25]): inactive
- Activity (Homo sapiens [26]): inactive
- Activity (Homo sapiens [27]): inactive
- Activity (Homo sapiens [28]): inactive
- Activity (Homo sapiens [29]): inactive
- Activity (Homo sapiens [30]): inactive
- Activity (Homo sapiens [31]): inactive
- Activity (Homo sapiens [32]): inactive
- Activity (Homo sapiens [33]): inactive
- Activity (Homo sapiens [34]): inactive
- Activity (Homo sapiens [35]): inactive
- Activity (Homo sapiens [36]): inactive
- Activity (Homo sapiens [37]): inactive
